The source of these data is ChEMBL document CHEMBL1240411, “Synthesis and evaluation of anti-Toxoplasma gondii and antimicrobial activities of thiosemicarbazides, 4-thiazolidinones and 1,3,4-thiadiazoles” (Eur J Med Chem, 2010).

Data set [1] concerns Toxoplasma gondii. Nature of the data set: Antimicrobial activity against tachyzoites of Toxoplasma gondii RH infected in Vero cells assessed as reduction of infected cells at 0.1 mM after 24 hrs relative to control. It counts as functional. Also noted: scale not given: the % may be the effect or the level left. The procedure, abridged: (§1)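 T. gondii RH tachyzoites were taken from mouse intraperitoneal passage. Vero cells were infected at 10:1 parasite:host for 1 h, PBS-washed, then held 24 h at 37 °C in medium 199 + 5% FCS. Compound exposure was 24 h at 37 °C. Cells were Bouin-fixed, Giemsa-stained and light-microscopy scored (≥400 cells) for % infected cells. Student's t-test, P<0.05. 13 assays in triplicate.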

Data set [2] deals with Toxoplasma gondii. Description: Antimicrobial activity against tachyzoites of Toxoplasma gondii RH infected in Vero cells assessed as reduction of infected cells at 1 mM after 24 hrs relative to control. It counts as functional. Also noted: scale not given: the % may be the effect or the level left. The essentials:
as §1

For data set [3], the system named is Toxoplasma gondii. Nature of the data set: Antimicrobial activity against tachyzoites of Toxoplasma gondii RH infected in Vero cells assessed as reduction of infected cells at 10 mM after 24 hrs relative to control. It counts as functional. Also noted: scale not given: the % may be the effect or the level left. The procedure, abridged: as §1
A short description of data set [4]: Cytotoxicity against african green monkey Vero cells after 24 hrs. The format is cell-based. Particulars: chlorocebus sabaeus, read-out: LD50.
Data set [5] is described as follows: Cytotoxicity against african green monkey Vero cells infected with tachyzoites of Toxoplasma gondii RH after 24 hrs. The format is cell-based. As to conditions: chlorocebus sabaeus, read-out: LD50. The procedure, abridged: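 Vero cells were infected with RH tachyzoites (10:1, 1 h), washed and incubated 24 h. They were then exposed 24 h to compound over 0.01–10 mM, in triplicate. Viability was scored by trypan blue exclusion, and LD50 was obtained by non-linear regression.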

Data set [6] has as its system Toxoplasma gondii. Nature of the data set: Antimicrobial activity against tachyzoites of Toxoplasma gondii RH infected in Vero cells assessed as reduction of infected cells after 24 hrs. It counts as functional. As to conditions: read-out: LD50 (the source's name). The essentials:
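RH tachyzoites came from intraperitoneal passage in Swiss mice, harvested at 48 h. Vero cells were infected at a 10:1 parasite:host ratio for 1 h, washed with PBS and grown 24 h at 37 °C in medium 199 with 5% FCS. Compounds were then added at 0.1, 1 and 10 mM for 24 h. Cells were Bouin-fixed and Giemsa-stained, and at least 400 cells were counted by light microscopy. Mean ± SD, n = 3; Student's t-test.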

The subject of data set [7] is Candida albicans. Description: Antifungal activity against Candida albicans UFPEDA 1007 by disc diffusion method. The format is functional. The essentials: (§2)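 Disc diffusion: discs holding known amounts of agent were laid on agar seeded with a standardized microbial suspension. DMSO discs (CH₂Cl₂ for ketoconazole tests) served as negative controls. Read-out was mean zone of inhibition (mm). Run in triplicate, repeated if results differed.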
(Agar diffusion results depend on both activity and mobility in agar.)

The subject of data set [8] is Candida. Nature of the data set: Antifungal activity against Candida sp. UFPEDA 2224 by disc diffusion method. The format is functional. The essentials:
as §2

The subject of data set [9] is Candida albicans. Nature of the data set: Antifungal activity against Candida albicans UFPEDA 1007 after 24 to 48 hrs by serial dilution method. It counts as functional. The essentials:
(§3)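 Only compounds giving a disc-diffusion mean inhibition zone of at least 18 mm were carried to MIC. Nistatin and ketoconazole served as antifungal references.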

Data set [10] concerns Candida. Nature of the data set: Antifungal activity against Candida sp. UFPEDA 2224 after 24 to 48 hrs by serial dilution method. The format is functional. The procedure, abridged:
as §3

The subject of data set [11] is Staphylococcus aureus. Description: Antibacterial activity against Staphylococcus aureus UFPEDA 02 by disc diffusion method. It counts as functional. The procedure, abridged: as §2
The subject of data set [12] is Bacillus subtilis. Nature of the data set: Antibacterial activity against Bacillus subtilis UFPEDA 16 by disc diffusion method. It counts as functional. The essentials:
as §2

Data set [13] deals with Staphylococcus aureus. Description: Antibacterial activity against Staphylococcus aureus UFPEDA 02 after 24 to 48 hrs by serial dilution method. The format is functional.
The test system of data set [14] is Bacillus subtilis. Nature of the data set: Antibacterial activity against Bacillus subtilis UFPEDA 16 after 24 to 48 hrs by serial dilution method. It counts as functional.
The subject of data set [15] is Mycolicibacterium smegmatis. Nature of the data set: Antibacterial activity against Mycobacterium smegmatis UFPEDA 71 by disc diffusion method. It counts as functional. The essentials:
as §2

Data set [16] deals with Mycolicibacterium smegmatis. Nature of the data set: Antibacterial activity against Mycobacterium smegmatis UFPEDA 71 after 24 to 48 hrs by serial dilution method. It counts as functional.
Data set [17] relates to Escherichia coli. Nature of the data set: Antibacterial activity against Escherichia coli UFPEDA 224 by disc diffusion method. It counts as functional. The essentials: as §2
Data set [18] relates to Escherichia coli. Nature of the data set: Antibacterial activity against Escherichia coli UFPEDA 224 after 24 to 48 hrs by serial dilution method. The format is functional.
Data set [19] relates to Aspergillus niger. Description: Antifungal activity against Aspergillus niger UFPEDA 2003 after 24 to 48 hrs by serial dilution method. The format is functional. The procedure, abridged:
as §3

Data set [20] relates to Aspergillus niger. Description: Antifungal activity against Aspergillus niger UFPEDA 2003 by disc diffusion method. It counts as functional. The procedure, abridged:
as §2

Values after ≈ are worked out from the molar mass of the structure shown. Where only a bound is given, the exact number is not on record here.

One may read the MIC as the smallest concentration in the dilution series that meets the test's criterion for growth inhibition. `Cc1[nH]cnc1C(=O)N/N=C1\SC(CC(=O)O)C(=O)N1c1ccc(Cl)cc1` (stereo not drawn): the Activity in data set [1] is given as 63%; in data set [2], 51%; in data set [3], 0.19%. Moreover, the CC50 at 24 h in data set [4] was more than 10000 µM; in data set [5], 1000 µM. In addition, the LC50 in data set [6] was 1500 µM. Moreover, the “inhibition zone (IZ)” value in data set [7] and in data set [8] was 20 mm in each case. The MIC came out at 280 µg/mL (≈ 687 µM) in data set [9] and 300 µg/mL (≈ 736 µM) in data set [10].
In the case of `Cc1[nH]cnc1-c1nnc(Nc2ccc(Cl)cc2)s1`, the Activity in data set [1] came to 12%; in data set [2], 8%; in data set [3], 1%. Moreover, the CC50 at 24 h was more than 10000 µM in data set [4] and 80 µM in data set [5]. In addition, the LC50 in data set [6] came to 50 µM.
Regarding `Cc1[nH]cnc1C(=O)NNC(=S)Nc1ccccc1`, the Activity in [1] is reported as 18%; in data set [2], 6%; in data set [3], 0%. For the same compound, the values for the CC50 at 24 h in [4] and in [5] were 1000 µM and 50 µM, respectively. Also, in data set [6], the LC50 was 50 µM. The figures for the “inhibition zone (IZ)” value in [11] and in [12] were 18 mm and 27 mm, respectively. For the same compound, the values for the MIC in data set [13] and in data set [14] were 190 µg/mL (≈ 690 µM) and 140 µg/mL (≈ 508 µM), respectively.
`Cc1[nH]cnc1-c1nnc(Nc2ccc(F)cc2)s1`: the values for the Activity in [1], in data set [2] and in data set [3] were 22%, 6% and 3%, respectively. For the same compound, the CC50 at 24 h is more than 10000 µM in [4] and 70 µM in data set [5]. Also, the LC50 in data set [6] turned out to be 50 µM.
As for `COc1ccc(Nc2nnc(-c3nc[nH]c3C)s2)cc1`, the Activity in [1] was found to be 28%; in data set [2], 14%; in [3], 0%. The figures for the CC50 at 24 h in [4] and in [5] were more than 10000 µM and 100 µM, respectively. The LC50 in [6] came to 50 µM.
On to `Cc1[nH]cnc1C(=O)N/N=C1\SC(CC(=O)O)C(=O)N1c1ccccc1` (stereo not drawn), for which the Activity was 69% in [1], 42% in [2] and 0% in [3]. For the same compound, the CC50 at 24 h in data set [4] and in [5] was 5000 µM each time. In addition, the LC50 in data set [6] was found to be 1500 µM. Also, the “inhibition zone (IZ)” value in data set [11] is 19 mm; in [12], 27 mm. For the same compound, the MIC in [13] amounted to 250 µg/mL (≈ 670 µM); in data set [14], 270 µg/mL (≈ 723 µM).
Consider `Cc1[nH]cnc1C(=O)NNC(=S)Nc1ccc(Cl)cc1`, for which the Activity in data set [1] came to 11%; in data set [2] it was 8%; in [3] it was 1%. The CC50 at 24 h is more than 10000 µM in data set [4] and 60 µM in [5]. In [6], the LC50 came to 60 µM. Moreover, the “inhibition zone (IZ)” value was determined as 25 mm in data set [11], 29 mm in [12] and 21 mm in data set [15]. The MIC in data set [13] was found to be 190 µg/mL (≈ 613 µM); in [14], 130 µg/mL (≈ 420 µM); in [16], 150 µg/mL (≈ 484 µM).
In the case of `O=C(N[C@H](CO)[C@H](O)c1ccc([N+](=O)[O-])cc1)C(Cl)Cl` [CHLORAMPHENICOL], the MIC amounted to 35 µg/mL (≈ 108 µM) in data set [13] and 30 µg/mL (≈ 92.8 µM) in data set [14].
As to `COc1ccc(NC(=S)NNC(=O)c2nc[nH]c2C)cc1`, the Activity stood at 22% in [1], 12% in data set [2] and 0% in data set [3]. For the same compound, the results for the CC50 at 24 h in [4] and in [5] were 1000 µM and 70 µM, respectively. The LC50 in data set [6] turned out to be 60 µM. Moreover, the “inhibition zone (IZ)” value in [11] was 19 mm; in data set [12], 22 mm. Moreover, the MIC in data set [13] amounted to 210 µg/mL (≈ 688 µM); in data set [14], 160 µg/mL (≈ 524 µM).
Regarding `Cc1[nH]cnc1C(=O)NNC(=S)Nc1ccc(F)cc1`, the results for the Activity in [1], in data set [2] and in data set [3] were 14%, 8% and 0%, respectively. The CC50 at 24 h worked out at 10000 µM in data set [4] and 60 µM in data set [5]. Further, in data set [6], the LC50 was 50 µM. Moreover, the “inhibition zone (IZ)” value in data set [11] is 20 mm; in [12], 28 mm; in data set [17], 21 mm; in data set [15] it was 20 mm. The MIC in [13] was determined as 190 µg/mL (≈ 648 µM); in [14] it was 130 µg/mL (≈ 443 µM); in [18], 250 µg/mL (≈ 852 µM); in data set [16] it was 160 µg/mL (≈ 545 µM).
For the compound `COc1ccc(N2C(=O)C(CC(=O)O)S/C2=N\NC(=O)c2nc[nH]c2C)cc1` (stereo not drawn), the Activity in data set [1] turned out to be 73%; in data set [2] it was 17%; in [3], 0%. Further, the CC50 at 24 h in [4] worked out at 5000 µM; in [5], 1000 µM. In addition, in data set [6], the LC50 is 500 µM.
With `Cc1[nH]cnc1-c1nnc(Nc2ccccc2)s1`, the results for the Activity in [1], in [2] and in data set [3] were 13%, 10% and 0.36%, respectively. Besides, the CC50 at 24 h is more than 10000 µM in [4] and 600 µM in [5]. In addition, the LC50 in data set [6] worked out at 50 µM.
In the case of `CC(=O)N1CCN(c2ccc(OCC3COC(Cn4ccnc4)(c4ccc(Cl)cc4Cl)O3)cc2)CC1` (stereo not drawn) [KETOCONAZOLE], the MIC in data set [9] worked out at 25 µg/mL (≈ 47 µM); in data set [10], 40 µg/mL (≈ 75.3 µM).
Regarding NYSTATIN, the MIC in data set [9], in [10] and in data set [19] was 50 µg/mL throughout.
For `Nc1ccc(S(=O)(=O)Nc2ncccn2)cc1` [SULFADIAZINE], the Activity in [1] amounted to 64%; in [2], 48%; in data set [3], 36%. For the same compound, the CC50 at 24 h in data set [4] and in [5] was more than 10000 µM throughout. In addition, in data set [6], the LC50 stood at 6000 µM.
Compound `CO[C@H]1/C=C/O[C@@]2(C)Oc3c(C)c(O)c4c(O)c(c(/C=N/N5CCN(C)CC5)c(O)c4c3C2=O)NC(=O)/C(C)=C\C=C\[C@H](C)[C@H](O)[C@@H](C)[C@@H](O)[C@@H](C)[C@H](OC(C)=O)[C@@H]1C` [RIFAMPIN] displayed an MIC in [16] of 55 µg/mL (≈ 66.8 µM).
For `NC(=O)NO` [HYDROXYUREA], the Activity was 53% in [1], 4% in data set [2] and 1% in data set [3]. In addition, the CC50 at 24 h in data set [4] and in [5] was more than 10000 µM in each case. The LC50 in data set [6] was 500 µM.
As to `Cc1[nH]cnc1C(=O)N/N=C1\SC(CC(=O)O)C(=O)N1c1ccc(F)cc1` (stereo not drawn), the Activity in data set [1] was determined as 59%; in [2] it was 22%; in data set [3], 0%. Also, the CC50 at 24 h is 5000 µM in [4] and 1000 µM in data set [5]. Besides, the LC50 in [6] is 100 µM. Further, in [20], the “inhibition zone (IZ)” value is recorded as 18 mm.
